ChEMBL document CHEMBL3414479, “Structure-based lead optimization and biological evaluation of BAX direct activators as novel potential anticancer agents” (J Med Chem, 2015)
Activity calls are given as the source filed them. The rule behind the calls is not given here.

Key:
[1] = system: Lewis lung carcinoma cell line; test: Antitumor activity against mouse LLC cells allografted in C57BL/6 mouse assessed as tumor growth inhibition at 60 mg/kg, ip administerd for 14 days measured on day 15 relative to control; conditions: read-out: TGI
[2] = target: Apoptosis regulator Bcl-2 (Homo sapiens, UniProt P10415); test: Displacement of FITC-BIM from recombinant human Bcl-2 expressed in Escherichia coli after 30 mins by fluorescence polarization assay
Apoptosis regulator Bcl-2, sequence (P10415 whole entry): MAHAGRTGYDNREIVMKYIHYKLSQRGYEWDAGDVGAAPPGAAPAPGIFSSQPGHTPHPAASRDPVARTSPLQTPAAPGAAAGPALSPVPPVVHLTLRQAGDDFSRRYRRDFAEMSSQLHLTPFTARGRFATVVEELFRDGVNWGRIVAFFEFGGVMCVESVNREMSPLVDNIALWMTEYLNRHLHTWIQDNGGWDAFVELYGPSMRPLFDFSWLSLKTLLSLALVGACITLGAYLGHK
In short: (§1)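 Fluorescence polarization competition: serial compound dilutions in 20 mM Hepes-KOH pH 7.4, 150 mM NaCl with 50 nM FITC-BIM; after 5 min, E. coli-expressed recombinant protein added at 1 µM; polarization read after 30 min incubation. Triplicates; Ki from nonlinear regression of competitive binding curves.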

Bcl-2-like protein 1 = Bcl-2-like protein 1 (Homo sapiens, UniProt Q07817); test: Displacement of FITC-BIM from recombinant human Bcl-XL expressed in Escherichia coli after 30 mins by fluorescence polarization assay; in short: as §1
Bcl-2-like protein 1, sequence (Q07817 whole entry, the tested form may be a part): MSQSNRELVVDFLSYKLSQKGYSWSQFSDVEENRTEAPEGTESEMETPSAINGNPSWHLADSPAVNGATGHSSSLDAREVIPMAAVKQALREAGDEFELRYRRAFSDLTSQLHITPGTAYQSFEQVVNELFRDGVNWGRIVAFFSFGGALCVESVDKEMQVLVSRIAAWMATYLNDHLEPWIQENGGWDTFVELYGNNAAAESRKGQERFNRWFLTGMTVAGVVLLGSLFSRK

MEF [3] = test: Induction of apoptosis in MEF assessed as appearance of fragmented nuclei and cell membrane blebbing at 15 uM after 24 hrs by DAPI staining; format: functional, cell-based; conditions: Mus musculus
In short: (§2)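 MEF wild-type or knockout clones (Bcl2, Bad, Bid, Bak, Bax, Bax/Bak) treated 24 h with compound (15 µM for single-concentration data) or 0.1% DMSO vehicle; apoptosis scored by fragmented nuclei and membrane blebbing. EC50 values are means of three experiments with s.d.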

MEF [4] = test: Induction of apoptosis in Bcl2-deficient MEF assessed as appearance of fragmented nuclei and cell membrane blebbing at 15 uM after 24 hrs by DAPI staining; format: functional, cell-based; conditions: Mus musculus; in short: as §2
MEF [5] = test: Induction of apoptosis in Bad-deficient MEF assessed as appearance of fragmented nuclei and cell membrane blebbing at 15 uM after 24 hrs by DAPI staining; format: functional, cell-based; conditions: Mus musculus; in short: as §2
MEF [6] = test: Induction of apoptosis in Bid-deficient MEF assessed as appearance of fragmented nuclei and cell membrane blebbing at 15 uM after 24 hrs by DAPI staining; format: functional, cell-based; conditions: Mus musculus; in short: as §2
MEF [7] = test: Induction of apoptosis in Bak-deficient MEF assessed as appearance of fragmented nuclei and cell membrane blebbing at 15 uM after 24 hrs by DAPI staining; format: functional, cell-based; conditions: Mus musculus; in short: as §2
MEF [8] = test: Induction of apoptosis in Bax-deficient MEF assessed as appearance of fragmented nuclei and cell membrane blebbing at 15 uM after 24 hrs by DAPI staining; format: functional, cell-based; conditions: Mus musculus; in short: as §2
MEF [9] = test: Induction of apoptosis in Bax/Bak-deficient MEF assessed as appearance of fragmented nuclei and cell membrane blebbing at 15 uM after 24 hrs by DAPI staining; format: functional, cell-based; conditions: Mus musculus; in short: as §2
[10] = system: Lewis lung carcinoma cell line; test: Antitumor activity against mouse LLC cells allografted in BD2F mouse assessed as tumor growth inhibition at 1.25 mg/kg, ip administered every other day for 5 treatments relative to control; format: functional; conditions: route intraperitoneal, read-out: TGI
MEF [11] = test: Induction of apoptosis in wild-type MEF assessed as appearance of fragmented nuclei and cell membrane blebbing after 24 hrs by DAPI staining; format: functional, cell-based; conditions: Mus musculus; in short: as §2
MEF [12] = test: Induction of apoptosis in Bcl2-deficient MEF assessed as appearance of fragmented nuclei and cell membrane blebbing after 24 hrs by DAPI staining; format: functional, cell-based; conditions: Mus musculus; in short: as §2
MEF [13] = test: Induction of apoptosis in Bad-deficient MEF assessed as appearance of fragmented nuclei and cell membrane blebbing after 24 hrs by DAPI staining; format: functional, cell-based; conditions: Mus musculus; in short: as §2
MEF [14] = test: Induction of apoptosis in Bid-deficient MEF assessed as appearance of fragmented nuclei and cell membrane blebbing after 24 hrs by DAPI staining; format: functional, cell-based; conditions: Mus musculus; in short: as §2
MEF [15] = test: Induction of apoptosis in Bak-deficient MEF assessed as appearance of fragmented nuclei and cell membrane blebbing after 24 hrs by DAPI staining; format: functional, cell-based; conditions: Mus musculus; in short: as §2
MEF [16] = test: Induction of apoptosis in Bax-deficient MEF assessed as appearance of fragmented nuclei and cell membrane blebbing after 24 hrs by DAPI staining; format: functional, cell-based; conditions: Mus musculus; in short: as §2
MEF [17] = test: Induction of apoptosis in Bax/Bak-deficient MEF assessed as appearance of fragmented nuclei and cell membrane blebbing after 24 hrs by DAPI staining; format: functional, cell-based; conditions: Mus musculus; in short: as §2
MEF [18] = test: Induction of apoptosis in MEF assessed as appearance of cell membrane blebbing at 15 uM after 24 hrs by DAPI staining in presence of caspase inhibitor Ac-DEVD-CHO; format: functional, cell-based; conditions: Mus musculus
In short: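 MEF cells treated 24 h at 15 µM in presence of caspase inhibitor Ac-DEVD-CHO (10 µM); cell membrane blebbing assessed by microscopy.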

[19] = Cytotoxicity against C57BL/6J mouse primary splenocytes assessed as effect on apoptosis rate at 10 uM after 72 hrs by DAPI staining; format: cell-based; conditions: splenocyte
In short: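 Primary splenocytes exposed 72 hours to 10 µM; apoptosis rate determined by counting apoptotic nuclei; mean with s.d. reported.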

Mus musculus [20] = test: In vivo activation of Bax in mouse LLC1 cells allografted in C57BL/6J mouse at 1 mg/kg, ip qd administered from day 14 to 17 post tumor implantation measured on day 17 by immunoprecipitation assay; format: functional, organism-based; set-up: dose 1 mg/kg
In short: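 Mice carrying tail-vein-injected LLC1 lung tumors received 1 mg/kg intraperitoneally once daily days 14–17 (vehicle 1% DMSO); on day 17 lung lysates were immunoprecipitated with conformation-specific anti-BAX 6A7 antibody to detect activated BAX.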

[21] = system: Lewis lung carcinoma cell line; test: (§3) Antitumor activity against mouse LLC1 cells allografted in C57BL/6J mouse assessed as reduction of tumor lesions at 1 mg/kg, ip qd administered from day 14 to 17 post tumor implantation measured on day 17 by hematoxylin and eosin staining-based microscopic analysis; format: functional, organism-based; set-up: dose 1 mg/kg
In short: (§4)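 LLC1 cells injected via tail vein on day 0; from day 14 to day 17 mice given intraperitoneal injection once daily at 1 mg/kg, vehicle 1% DMSO; euthanized day 17. Lungs inspected visually, and H&E-stained lung sections scored as tumor burden to lung area ratio versus vehicle controls.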

[22] = system: Lewis lung carcinoma cell line; test: as §3, with “decrease in ratio” for “reduction”, “burden to lung area” for “lesions”, “analysis relative to control” for “analysis”; format: functional; set-up: scale not given: the % may be the effect or the level left; conditions: route intraperitoneal; in short: as §4
Mus musculus [23] = test: Toxicity in C57BL/6J mouse allografted with mouse LLC1 cells assessed as mortality at 1 mg/kg, ip qd administered from day 14 to 17 post tumor implantation measured during compound dosing; format: organism-based; set-up: dose 1 mg/kg, route intraperitoneal; conditions: in vivo
Mus musculus [24] = test: Toxicity in C57BL/6J mouse allografted with mouse LLC1 cells assessed as evidence of gross toxicity at 1 mg/kg, ip qd administered from day 14 to 17 post tumor implantation measured during compound dosing; format: organism-based; set-up: dose 1 mg/kg, route intraperitoneal; conditions: in vivo
Mus musculus [25] = test: Toxicity in C57BL/6J mouse allografted with mouse LLC1 cells assessed as evidence of behavioral side effect at 1 mg/kg, ip qd administered from day 14 to 17 post tumor implantation measured during compound dosing; format: organism-based; set-up: dose 1 mg/kg, route intraperitoneal; conditions: in vivo
Mus musculus [26] = test: Toxicity in C57BL/6J mouse allografted with mouse LLC1 cells assessed as change in body weight at 1 mg/kg, ip qd administered from day 14 to 17 post tumor implantation measured during compound dosing; format: organism-based; set-up: dose 1 mg/kg, route intraperitoneal; conditions: in vivo
Mus musculus [27] = species on record: Mus musculus; test: Toxicity in C57BL/6J mouse assessed as effect on heart; format: organism-based; conditions: in vivo
Mus musculus [28] = species on record: Mus musculus; test: Toxicity in C57BL/6J mouse assessed as effect on femoral muscle; format: organism-based, Muscle tissue; conditions: in vivo
Mus musculus [29] = species on record: Mus musculus; test: Toxicity in C57BL/6J mouse assessed as effect on lung; format: organism-based; conditions: in vivo

SMILES | Ki [2] | Ki (Bcl-2-like protein 1) | Activity (MEF [3]) | Activity (MEF [4]) | Activity (MEF [5]) | Activity (MEF [6]) | Activity (MEF [7]) | Activity (MEF [8]) | Activity (MEF [9]) | also measured
O=P1(N(CCCl)CCCl)NCCCO1 (stereo not drawn) [CYCLOPHOSPHAMIDE ANHYDROUS] | – | – | – | – | – | – | – | – | – | inhibition in vivo at 60 mg/kg [1]: 40%
CCOc1ccccc1N/N=C1\C(=O)N(c2cccc(-c3ccc(N(C)C)cc3)c2)N=C1C | 4.2 µM | > 100 µM | Active | Active | Active | Active | Active | Active | inactive | –
CCOc1ccccc1N/N=C1\C(=O)N(c2cc(O)cc(-c3ccccc3)c2)N=C1C | > 100 µM | > 100 µM | Active | Active | Active | Active | Active | inactive | inactive | –
CC1=NN(c2cc(O)cc(-c3ccc(N(C)C)cc3)c2)C(=O)/C1=N\Nc1ccc2ccccc2c1 | 33.9 µM | 3.4 µM | Active | Active | Active | Active | Active | inactive | inactive | –
CCOc1ccccc1N/N=C1\C(=O)N(c2cc(O)cc(-c3cccs3)c2)N=C1C | > 100 µM | > 100 µM | inactive | – | – | – | – | – | inactive | –
COc1cccc2c1C(=O)c1c(O)c3c(c(O)c1C2=O)C[C@@](O)(C(=O)CO)C[C@@H]3O[C@H]1C[C@H](N)[C@H](O)[C@H](C)O1 [DOXORUBICIN] | – | – | – | – | – | – | – | – | – | inhibition in vivo at 1.25 mg/kg [10]: 40%
CCOc1ccccc1N/N=C1\C(=O)N(c2cc(O)cc(-c3ccncc3)c2)N=C1C | > 100 µM | 30.9 µM | Active | Active | Active | Active | Active | inactive | inactive | –
CCOc1ccccc1N/N=C1\C(=O)N(c2cc(O)cc(-c3cccc(N)c3)c2)N=C1C | > 100 µM | > 100 µM | Active | Active | Active | Active | Active | Active | inactive | –
CCOc1ccccc1N/N=C1\C(=O)N(c2cc(O)cc(-c3ccc(N(C)C)cc3)c2)N=C1C | 12 µM | > 100 µM | – | – | – | – | – | – | – | EC50 (MEF [11]): 1.1 µM; EC50 (MEF [12]): 0.6 µM; EC50 (MEF [13]): 0.8 µM; EC50 (MEF [14]): 0.7 µM; EC50 (MEF [15]): 1.3 µM; EC50 (MEF [16]): > 50 µM; EC50 (MEF [17]): > 50 µM; Activity (MEF [18]): inactive; Activity [19]: Non-toxic; Activity (Mus musculus [20]): Active; Activity [21]: Active; Activity [22]: 50%; Activity (Mus musculus [23]): Non-toxic; Activity (Mus musculus [24]): Non-toxic; Activity (Mus musculus [25]): Non-toxic; Activity (Mus musculus [26]): Non-toxic; Activity (Mus musculus [27]): Non-toxic; Activity (Mus musculus [28]): Non-toxic; Activity (Mus musculus [29]): Non-toxic
CCOc1ccccc1N/N=C1\C(=O)N(c2cc(O)cc(-c3ccc(C(C)C)cc3)c2)N=C1C | 1.9 µM | 15.5 µM | Active | Active | Active | Active | Active | Active | inactive | –

More lines, main results first:

Ki [2] | Ki (Bcl-2-like protein 1) | SMILES | Activity (MEF [3]) | Activity (MEF [4]) | Activity (MEF [5]) | Activity (MEF [6]) | Activity (MEF [7]) | Activity (MEF [8]) | Activity (MEF [9]) | also measured
2 µM | 6.8 µM | CC1=NN(c2nc(-c3ccccc3)cs2)C(=O)/C1=C/c1ncc[nH]1 | Active | Active | Active | Active | Active | Active | inactive | –
1.9 µM | 2.4 µM | CC1=NN(c2nc(-c3ccccc3)cs2)C(=O)/C1=C/c1ccccc1 | Active | Active | Active | Active | Active | Active | inactive | –
2 µM | 3.4 µM | CC1=NN(c2nc(-c3ccccc3)cs2)C(=O)/C1=C/c1ccc2ccccc2c1 | Active | Active | Active | Active | Active | Active | inactive | –
> 100 µM | > 100 µM | CCOc1ccccc1CC(=O)C1C(=O)N(c2nc(-c3ccccc3)cs2)N=C1C (stereo not drawn) | inactive | – | – | – | – | – | inactive | –
> 100 µM | > 100 µM | CCOc1ccccc1C(=O)C(=O)C1C(=O)N(c2nc(-c3ccccc3)cs2)N=C1C (stereo not drawn) | inactive | – | – | – | – | – | inactive | –
1.6 µM | 3.1 µM | CC1=NN(c2nc(-c3ccccc3)cs2)C(=O)/C1=C/c1ccc(-c2ccccc2)cc1 | Active | Active | Active | Active | Active | Active | inactive | –
1.6 µM | > 100 µM | CC1=NN(c2nc(-c3ccccc3)cs2)C(=O)/C1=C/C(c1ccccc1)c1ccccc1 | Active | Active | Active | Active | Active | Active | inactive | –
3 µM | > 100 µM | CCOc1ccccc1N/N=C1/C(=O)N(c2nc(-c3ccccc3)cs2)N=C1C | – | – | – | – | – | – | – | EC50 (MEF [11]): 7.7 µM; EC50 (MEF [12]): 3.2 µM; EC50 (MEF [13]): 3.5 µM; EC50 (MEF [14]): 4 µM; EC50 (MEF [15]): 6 µM; EC50 (MEF [16]): > 50 µM; EC50 (MEF [17]): > 50 µM
